High-throughput results (PubChem)
An excerpt weighted towards active compounds, which were near 5.8% of everything screened.
T cruzi growth-1 = T. cruzi intracellular proliferation inhibitors, primary screen, cell-based, beta-gal Tulahuen parasites, NIH3T3 host, luminescence. T. cruzi beta-gal in NIH3T3, GalScreen luminescence, 90 h. AID 624255, 2012. inhibition, % at 8.34 µM. actives 5.9% (n = 77,000);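 active = mean inhibition above about 93%, with at least 55% of replicates each passing it, limit read from the data, passing the limit was not always enough; inconclusive = only one of those two conditions holds; inactive = neither condition holds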
Pf Dd2 growth = P. falciparum Dd2 growth inhibitors, primary screen, SYBR Green fluorescence, single dose replicates. 72 h; hits give low values. activity change, % at 10 µM. actives 2.3% (n = 94,000). AID 1159554, 2015; in the data active = activity change below about -80%; inconclusive = no clear call, values can overlap the other calls
IDH1 mut inh = inhibitors of IDH1 R132H reductase, primary screen, biochemical, plate reader, single point. Isocitrate dehydrogenase [NADP] cytoplasmic (Homo sapiens), O75874. diaphorase/resazurin fluorescence, 60 min. inhibition, % at 10 µM. actives 0.18% (n = 70,000). AID 624101, 2012; in the data active = inhibition above about 34%; inconclusive = no clear call, values can overlap the other calls; inactive = below about 11%;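 note: 0% = DMSO and 100% = no enzyme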
Target sequence (O75874 whole entry R132H): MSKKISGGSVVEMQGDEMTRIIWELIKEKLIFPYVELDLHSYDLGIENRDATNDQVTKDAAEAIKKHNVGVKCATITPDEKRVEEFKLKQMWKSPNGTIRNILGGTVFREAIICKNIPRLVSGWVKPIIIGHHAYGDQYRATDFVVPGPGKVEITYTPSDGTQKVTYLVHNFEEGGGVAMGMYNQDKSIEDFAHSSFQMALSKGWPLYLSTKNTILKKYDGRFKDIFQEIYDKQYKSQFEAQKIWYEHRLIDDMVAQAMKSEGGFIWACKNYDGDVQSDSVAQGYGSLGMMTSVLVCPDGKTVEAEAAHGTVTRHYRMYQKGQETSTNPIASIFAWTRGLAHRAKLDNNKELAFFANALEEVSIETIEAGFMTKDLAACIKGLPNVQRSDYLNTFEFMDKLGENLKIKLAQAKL
KDM4C inh = inhibitors of GASC-1 (KDM4C) histone demethylase, primary screen, biochemical, single concentration HTS. Lysine-specific demethylase 4C (Homo sapiens), Q9H3R0. GST-KDM4C 2-372, H3K9me3 peptide, LANCE TR-FRET. inhibition, % at 12.5 µM. actives 0.15% (n = 96,000). AID 720574, 2013;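 active = mean replicate inhibition above about 25%, with at least 55% of replicates also reaching it, limit read from the data, passing the limit was not always enough; inconclusive = only one of those two conditions met; inactive = neither condition met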
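Compound: one test concentration per compound; Material: GST-GASC-1 enzyme fragment 2-372; Amount: GASC-1 enzyme at 10 nM final in reaction; Also added: H3K9me3 peptide substrate, Fe(II), 2-oxoglutarate; Technique: LANCE TR-FRET; Times: 30 min demethylation and 1 h detection at room temperature.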
T cruzi growth-2 = T. cruzi intracellular proliferation inhibitors, confirmation, cell-based, NIH3T3 host, beta-gal parasite, luminescence, cherry-pick. shares compounds with T cruzi growth-1. actives 72% (n = 5,600). inhibition, % at 8.35 µM. T. cruzi beta-gal in NIH3T3, GalScreen luminescence, 90 h;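 active = mean replicate inhibition above about 95% and at least 55% of replicates individually reaching it, limit read from the data; inconclusive = only one of the two criteria is met; inactive = neither criterion is met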
T cruzi growth-3 = inhibitors of intracellular T. cruzi replication, confirmation, NIH3T3 host cells, beta-gal parasites, cherry-pick, set 2. shares compounds with T cruzi growth-1. T. cruzi beta-gal in NIH3T3, GalScreen luminescence, 90 h. inhibition, % at 2.09 µM. actives 21% (n = 5,600). AID 651740, 2012;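 active = mean inhibition above about 95%, with at least 55% of replicates also reaching it, limit read from the data; inconclusive = meets just one of the two conditions; inactive = meets neither condition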;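 note: plate controls were neutral control median for no effect and positive control median for full effect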
3T3 cytotox = cytotoxicity in mouse NIH/3T3 fibroblasts, confirmation, cytotoxicity control for T. cruzi proliferation inhibitor project, cell-based, cherry-pick, single point; shares compounds with T cruzi growth-1; NIH/3T3 viability, CellTiter-Glo ATP luminescence, 90 h; cytotoxicity (signal decrease), % at 8.35 µM; actives 14% (n = 5,600); AID 651742, 2012;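 active = mean signal decrease across replicates above about 35% based on untreated-well scatter, with enough replicates individually passing, limit read from the data; inconclusive = no rule stated though some were filed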;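 note: 0% = median of neutral control wells and 100% = median of positive control wells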
3T3 cytotox 2 = NIH/3T3 fibroblast cytotoxicity, confirmation, cytotoxicity control, cell-based, cherry-pick, single point, set 2; shares compounds with T cruzi growth-1; NIH/3T3 viability, CellTiter-Glo ATP luminescence, 90 h; inhibition, % at 24.9 µM; actives 56% (n = 5,600); AID 651744, 2012;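 active = mean loss of cell viability signal at or above a set limit, and enough replicates individually reaching it; inconclusive = meets only the mean limit or only the replicate share; inactive = meets neither condition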;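 note: 0% = median of neutral control wells and 100% = median of positive control wells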
* hit, by the source's call; ? = inconclusive; . = not tested or not shown; ! = repeats disagree.

SMILES	T cruzi growth-1	Pf Dd2 growth	IDH1 mut inh	KDM4C inh	T cruzi growth-2	T cruzi growth-3	3T3 cytotox	3T3 cytotox 2
C[C@H](CO)N1C[C@H](C)[C@@H](CN(C)C(=O)C2CCC2)Oc2cc(C#CC3CC3)ccc2S1(=O)=O	76	-35	-2	-2	.	.	.	.
O=C(Nc1ccccc1F)N1CCCCN2[C@H](CO)[C@H](c3ccc(C#Cc4cccnc4)cc3)[C@@H]2C1	107*	?	.	0	110*	78	43*	?
C[C@@H]1CCCCO[C@@H](CN(C)C(=O)Nc2ccccc2)[C@@H](C)CN([C@H](C)CO)C(=O)c2cc(NC(=O)NC3CCCCC3)ccc2O1	23	9	1	0	.	.	.	.
Cc1ccc(S(=O)(=O)N(C)C[C@H]2OCCCC[C@@H](C)Oc3ccc(NC(=O)NC4CCCCC4)cc3C(=O)N([C@H](C)CO)C[C@H]2C)cc1	99*	-79	.	-1	105*	?	-34	14
Cc1ccc(S(=O)(=O)N(C)C[C@H]2OCCCC[C@@H](C)Oc3ccc(NC(=O)NC4CCCCC4)cc3C(=O)N([C@@H](C)CO)C[C@H]2C)cc1	100*	-55	.	-1	108*	31	-6	-54
Cc1ccc(-c2ccc([C@H]3[C@H]4CN(C(=O)Nc5ccccc5)CCCCN4[C@H]3CO)cc2)cc1	109*	17	.	-2	107*	43	21	91*
O=C(C1CCOCC1)N1CC(=O)N2[C@H](CO)[C@H](c3ccc(/C=C/c4ccccc4)cc3)[C@@H]2C1	.	1	.	-1	.	.	.	.
COc1ccc(NC(=O)N(C)C[C@H]2Oc3cc(-c4ccc(C)cc4)ccc3S(=O)(=O)N([C@H](C)CO)C[C@H]2C)cc1	102*	-75	0	-3	104*	71	1	-1
N#C[C@H]1[C@H](c2ccc(C#Cc3cccc(F)c3)cc2)[C@@H](CO)N1C(=O)C1CC1	102*	-24	.	2	104*	83	14	15
COc1cc(C(=O)Oc2ccccc2NC2=NS(=O)(=O)c3ccccc32)cc(OC)c1OC	.	.	1	.	.	.	.	.
Cc1ccc2oc(=O)n(CCc3noc(-c4cc(C)on4)n3)c2c1	.	.	-3	.	.	.	.	.
Cc1ccc(S(=O)(=O)N(C)C[C@H]2Oc3ncc(C#CCC(C)C)cc3C(=O)N([C@@H](C)CO)C[C@H]2C)cc1	105*	-38	-1	0	104*	77	33	93*
O=C(C[C@H]1C[C@H]2c3cc(NC(=O)Nc4ccc(C(F)(F)F)cc4)ccc3O[C@H]2[C@@H](CO)O1)NCc1ccc(Cl)cc1	67	4	-1	0	.	.	.	.
C[C@@H]1CN([C@@H](C)CO)C(=O)Cc2cc(NS(=O)(=O)c3ccc(Cl)cc3)ccc2O[C@H]1CN(C)Cc1ccc(-c2ccccc2)cc1	32	-49	.	4	.	.	.	.
C[C@H](CO)N1C[C@H](C)[C@@H](CN(C)C(=O)Nc2cccc3ccccc23)OCCCC[C@H](C)Oc2ccc(NC(=O)c3ccccc3)cc2C1=O	69	-6	.	-2	.	.	.	.
C[C@H]1CN([C@@H](C)CO)C(=O)c2c(c3ccccc3n2C)-c2ccccc2CO[C@@H]1CN(C)C(=O)c1ccccc1	-22	-56	.	-2	.	.	.	.
O=C(C[C@H]1CC[C@@H]2[C@H](COC[C@H](O)CN2S(=O)(=O)c2cccc(F)c2)O1)Nc1ccc(-c2ccccc2)cc1	101*	-27	.	0	98*	88	44*	104*
COc1ccc(-c2ccc([C@H]3[C@H](CO)N4CCCCN(C(=O)c5ccc6c(c5)OCO6)C[C@@H]34)cc2)cc1	111*	-47	.	-1	100*	62	32	90*
C[C@@H]1CN([C@H](C)CO)S(=O)(=O)c2ccc(/C=C/c3ccccc3)cc2O[C@H]1CN(C)C(=O)c1ccccc1	128*	-79	-4	.	111*	87	16	100*
CN(C)C(=O)c1ccc(-c2ccc3c(c2)[C@@H]2[C@@H](CCN2C(=O)c2ccc4c(c2)OCO4)[C@@H](CO)N3)cc1	100*	-9	.	0	109*	61	2	1
C[C@H](CO)N1C[C@H](C)[C@@H](CN(C)CC2CCCCC2)Oc2ccc(NC(=O)CCC(F)(F)F)cc2C1=O	?	12	.	.	46	-21	-7	7
CCS(=O)(=O)N1CCCCN2[C@@H](CO)[C@@H](c3ccc(-c4ccc(C#N)cc4)cc3)[C@@H]2C1	99*	-51	.	-2	65	24	17	39*
O=C(C[C@H]1C=C[C@@H](NC(=O)C2CCOCC2)[C@@H](CO)O1)Nc1ccccc1	.	19	.	0	.	.	.	.
COc1cccc(C#Cc2ccc([C@H]3[C@@H](C#N)N[C@@H]3CO)cc2)c1	98*	-29	.	-1	100*	101*	19	54*
COCC#Cc1ccc([C@H]2[C@@H](CO)N3CCCCN(S(=O)(=O)c4ccccc4C)C[C@H]23)cc1	98*	-62	.	-2	98*	70	17	107*
SMILES	T cruzi growth-1	Pf Dd2 growth	IDH1 mut inh	KDM4C inh	T cruzi growth-2	T cruzi growth-3	3T3 cytotox	3T3 cytotox 2
O=C1N[C@@H](Cc2ccccc2)COCn2nncc2CC[C@@H]1Cc1ccccc1	.	.	.	-2	.	.	.	.
COc1ccc2c3c(n(C)c2c1)[C@@H](CO)N(Cc1cccnc1)CC31CCN(C(=O)NC(C)C)CC1	.	-73	.	-1	.	.	.	.
COc1ccc(CN(C)C[C@H]2Oc3ccc(NS(=O)(=O)c4cccs4)cc3CC(=O)N([C@H](C)CO)C[C@@H]2C)cc1	.	-7	2	0	.	.	.	.
CC(C)CC#Cc1cnc2c(c1)C(=O)N([C@@H](C)CO)C[C@@H](C)[C@@H](CN(C)Cc1cccc(F)c1)O2	99*	-30	-1	-1	106*	83	23	45*
COc1ccccc1S(=O)(=O)N(C)C[C@H]1Oc2cc(Br)ccc2S(=O)(=O)N([C@H](C)CO)C[C@H]1C	.	-19	.	-1	.	.	.	.
C[C@@H]1CCCCO[C@@H](CN(C)CC2CCCCC2)[C@H](C)CN([C@H](C)CO)C(=O)c2cc(NC(=O)Nc3ccc(C(F)(F)F)cc3)ccc2O1	?	-81*	-1	-2	106*	116*	118*	105*
